ChEMBL document CHEMBL1781903, “Antiprotozoal activity of chloroquinoline based chalcones” (Eur J Med Chem, 2011)
Active and inactive are the calls of the source. No cut-off for these calls is given here.

Experiments:
[1] = test system: Plasmodium falciparum; experiment: Inhibition of Plasmodium falciparum falcipain
[2] = Cytotoxicity against human MCF7 cells assessed as cell growth inhibition at 50 uM after 48 hrs by MTT assay; format: cell-based; details: read-out: GI
Procedure, shortened: (§1)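 MCF-7 cells grown in DMEM with 10% FCS and penicillin/streptomycin, seeded at 1.2×10^4 cells/well and grown 48 h before treatment. Stocks prepared in 20% (v/v) DMSO and diluted in medium. After 48 h at 37 °C, MTT (5 mg/mL) added for 4 h, formazan dissolved in DMSO, A570 read with 655 nm reference. Viability relative to untreated cells; triplicate.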

[3] = test system: Plasmodium falciparum; experiment: Inhibition of Plasmodium falciparum cysteine protease
[4] = test system: MCF7; experiment: Cytotoxicity against human MCF7 cells after 48 hrs by MTT assay; format: cell-based; details: MCF7, 48 h; procedure, shortened: as §1
[5] = Toxicity in human RBC assessed as hemolysis at 100 uM after 48 hrs; format: cell-based, Erythrocyte; details: red blood cells (RBC), read-out: Activity
Procedure, shortened: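 Fresh human red blood cells at 1% haematocrit in culture medium, incubated 48 h with compound at 100 μM, absorbance read at 412 nm. % haemolysis calculated against 0.5% Triton X100 as the 100% control. At least triplicate, mean ± s.d.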

[6] = test system: Entamoeba histolytica; experiment: Ratio of metronidazole IC50 to compound IC50 for Entamoeba histolytica HM-1:IMSS trophozoites; format: functional
[7] = test system: Plasmodium falciparum; experiment: Antimicrobial activity against chloroquine-sensitive Plasmodium falciparum 3D7 assessed as inhibition of [3H] hypoxanthine incorporation after 24 hrs by scintillation counting; format: functional, organism-based
Procedure, shortened: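 Synchronized ring-stage 3D7 culture at 0.5% parasitemia and 1% haematocrit in supplemented RPMI-1640, exposed to serially diluted DMSO stocks for 24 h. [3H]-hypoxanthine added at 0.5 µCi/well for a further 24 h, then DNA harvested onto filter mats and counted by β-scintillation. IC50 from log sigmoid dose-response curves. At least triplicate; chloroquine and quinine as references.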

[8] = Cytotoxicity against human MCF7 cells assessed as cell growth inhibition at 100 uM after 48 hrs by MTT assay; format: cell-based; details: read-out: GI; procedure, shortened: as §1
[9] = test system: MCF7; experiment: Cytotoxicity against human MCF7 cells assessed as cell growth inhibition after 48 hrs by MTT assay; format: cell-based; details: mcf7, 48 h; procedure, shortened: as §1
[10] = test system: Entamoeba histolytica; experiment: […] activity against Entamoeba histolytica HM-1:IMSS trophozoites after 72 hrs by microdilution method; format: functional, organism-based
Procedure, shortened: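 E. histolytica trophozoites in TYIS-33 medium; DMSO stocks (1 mg/mL) twofold serially diluted, 1.7×10^4 amoebae/well, nitrogen-gassed, 37 °C for 72 h. Methanol-fixed, eosin-stained, dye released in 0.1 N NaOH, OD 490 nm. Triplicate per concentration, repeated thrice. % inhibition vs log concentration, IC50 from linear regression; metronidazole as reference.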

[11] = Inhibition of beta-haematin formation after 24 hrs by microtiter plate assay; format: functional
Procedure, shortened: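 Compound mixed with haemin (1 mg/mL in DMSO), water and 0.5 M acetate buffer at pH 4.7, then incubated 24 h. Unreacted haemin removed by three DMSO washes with centrifugation at 1500 g. β-haematin dissolved in 2 M NaOH, diluted twofold, absorbance read at 405 nm. IC50 taken from the data. Chloroquine and quinine as positive controls; at least triplicate.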

[12] = Inhibition of beta-haematin formation at 100 uM after 24 hrs by microtiter plate assay; format: functional
[13] = test system: Plasmodium falciparum; experiment: Antimicrobial activity against chloroquine-sensitive Plasmodium falciparum 3D7 assessed as inhibition of [3H] hypoxanthine incorporation at 100 uM after 24 hrs by scintillation counting; format: functional
[14] = test system: Radical scavenging activity; experiment: Antioxidant activity assessed as DPPH radical scavenging activity at 80 uM after 30 mins; format: functional
Procedure, shortened: (§2)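 Compounds added to DPPH• in methanol, kept in the dark at room temperature for 30 min, absorbance read at 540 nm. Scavenging given as % decrease in absorbance relative to a drug-free DPPH• control, with a MeOH/DMSO background control. Ascorbic acid as comparator; triplicate.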

[15] = test system: Plasmodium falciparum; experiment: Antimicrobial activity against chloroquine-resistant Plasmodium falciparum FCB1; format: functional, organism-based; details: FcB1/Columbia
[16] = test system: Radical scavenging activity; experiment: Antioxidant activity assessed as DPPH radical scavenging activity after 30 mins; format: functional; procedure, shortened: as §2

| Compound | inhibition [1] | inhibition at 48 h, 50 µM [2] [%] | inhibition [3] | IC50 [4] [µM] | hemolysis at 48 h, 100 µM [5] [%] | Ratio IC50 [6] | IC50 [7] [µM] | inhibition at 48 h, 100 µM [8] [%] | Activity [9] | IC50 [10] [µM] | IC50 [11] [µM] | inhibition [12] [%] | inhibition at 100 µM [13] [%] | Activity [14] [%] | IC50 [15] [µM] | IC50 [16] [µM] |
| --- | --- | --- | --- | --- | --- | --- | --- | --- | --- | --- | --- | --- | --- | --- | --- | --- |
| Cc1ccc2cc(/C=C/C(=O)c3ccccn3)c(Cl)nc2c1 | inactive | 36 | inactive | 75.7 | 0.47 | 29.2 | 31.3 | 66 | Dose-dependent effect | 0.05 | > 100 | 15 | – | – | – | – |
| C/C(=C\c1cc2cc(C)ccc2nc1Cl)C(=O)c1cccc(Cl)c1 | inactive | – | inactive | > 100 | 1.24 | – | > 100 | – | – | 0.06 | > 100 | 14.4 | 8.74 | – | – | – |
| C/C(=C\c1cc2cc(C)ccc2nc1Cl)C(=O)c1cccc(Br)c1 | inactive | – | inactive | – | 1.53 | – | > 100 | – | – | 2.79 | > 100 | 13.3 | 51.1 | – | – | – |
| C/C(=C\c1cc2ccc(C)cc2nc1Cl)C(=O)c1cccc(Br)c1 | inactive | – | inactive | > 100 | 1.04 | 16 | 47.1 | – | – | 0.09 | > 100 | 10.5 | – | 2.27 | – | – |
| Cc1ccc2cc(/C=C/C(=O)c3ccc(Cl)cc3)c(Cl)nc2c1 | inactive | – | inactive | – | – | – | – | – | – | 6.91 | – | – | – | – | > 200 | – |
| C=C[C@H]1CN2CC[C@H]1C[C@H]2[C@H](O)c1ccnc2ccc(OC)cc12 [QUININE] | – | – | – | – | – | – | 0.14 | – | – | – | 65.8 | – | – | 2.65 | – | – |
| Cc1ncc([N+](=O)[O-])n1CCO [METRONIDAZOLE] | – | – | – | > 100 | – | – | – | – | – | 1.46 | – | – | – | – | – | – |
| O=C(/C=C/c1cc2ccccc2nc1Cl)c1cccc(Br)c1 | inactive | – | inactive | – | 1.38 | – | > 100 | – | – | 3.45 | > 100 | 16 | 61.2 | – | – | – |
| Cc1ccc2nc(Cl)c(/C=C/C(=O)c3ccccn3)cc2c1 | inactive | – | inactive | – | 1.55 | – | 31.5 | – | – | 1.45 | > 100 | 11.5 | – | – | – | – |
| O=C(/C=C/c1cc2ccccc2nc1Cl)c1ccc(Br)cc1 | inactive | – | inactive | – | 2.2 | – | 44.6 | – | – | 3.38 | > 100 | 13.6 | – | – | – | – |
| O=C(/C=C/c1cc2ccccc2nc1Cl)c1ccccn1 | inactive | – | inactive | – | 1.1 | – | 32 | – | – | 5.3 | > 100 | 12.3 | – | – | – | – |
| C=C[C@H]1C[N@@]2CC[C@H]1C[C@H]2[C@H](O)c1ccnc2ccc(OC)cc12 [QUININE] | – | – | – | – | 1.22 | – | – | – | – | – | – | – | – | – | – | – |
| O=C1O[C@H]([C@@H](O)CO)C(O)=C1O [ASCORBIC ACID] | – | – | – | – | – | – | – | – | – | – | – | – | – | – | – | 20.1 |
| Cc1ccc2nc(Cl)c(/C=C/C(=O)c3ccc(Br)cc3)cc2c1 | inactive | – | inactive | – | 1.4 | – | 74.8 | – | – | 4.09 | > 100 | 55.4 | – | – | – | – |
| Cc1ccc2nc(Cl)c(/C=C/C(=O)c3cccc(Br)c3)cc2c1 | inactive | – | inactive | > 100 | 1.68 | – | 50.1 | – | – | 1.03 | > 100 | 14.9 | – | – | – | – |
| C/C(=C\c1cc2ccc(C)cc2nc1Cl)C(=O)c1cccc(Cl)c1 | inactive | – | inactive | – | 1.44 | – | 50.4 | – | – | 7.03 | > 100 | 5.64 | – | 0.78 | – | – |
| C/C(=C\c1cc2ccccc2nc1Cl)C(=O)c1cccc(Br)c1 | inactive | – | inactive | – | 2.17 | – | > 100 | – | – | 3.65 | > 100 | 9.35 | 34.3 | 1.43 | – | – |
| O=C(/C=C/c1cc2ccccc2nc1Cl)c1ccc(Cl)cc1 | inactive | – | inactive | > 100 | 1.74 | 29.2 | 39.2 | – | – | 0.05 | > 100 | 19.5 | – | 3.69 | > 200 | – |
| CCN(CC)CCCC(C)Nc1ccnc2cc(Cl)ccc12 (configuration not stated) [CHLOROQUINE] | – | – | – | – | 0.72 | – | – | – | – | – | 25 | – | – | 4.06 | – | – |
| Cc1ccc2cc(/C=C/C(=O)c3cccc(Br)c3)c(Cl)nc2c1 | inactive | – | inactive | – | 1.09 | – | 59.7 | – | – | 7.53 | > 100 | 27.5 | – | – | – | – |
